# B1: Osa-1-4 twister ribozyme (parent)
# chain: CCGCCUAACACUGCCAAUGCCGGUCCCAAGCCCGGAUAAAAGUGGAGGGGGCGG
# Variants of: B1
# Assay: self-cleavage, relative activity (ratio to wild type); higher = more cleavage; co-transcriptional
# Procedure, shortened: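 A DNA template was synthesised for a 54-nucleotide twister ribozyme from Oryza sativa, with 97 % wild-type base and 1 % of each other base at each of the 48 positions downstream of the cleavage site. The ribozyme cleaved itself co-transcriptionally during 2 h of in vitro transcription at 37 °C. Reverse transcription with a template-switching oligonucleotide, PCR amplification and deep sequencing followed, and cleavage status came from reads with or without upstream sequence. Relative activity is the fraction cleaved normalised to wild type.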
row,Variant,self-cleavage
1,CCGCCUAACACUGCCAAUGCCGGUCCCAAGACCGGAUAGAAGUGGAGGGGGCGG,0.03
2,CCGCCUAACACUGCCAAUGCCGGUCCCAAGGCCGGAUAGAAGUGGAGGGGGCGG,0.1
3,CCGCCUAACACUGCCAAUGCCGGUCCCAAGUCCGGAUAGAAGUGGAGGGGGCGG,0.56
4,CCGCCUAACACUGCCAAUGCCGGUCCCAAGCACGGAUAGAAGUGGAGGGGGCGG,0.08
5,CCGCCUAACACUGCCAAUGCCGGUCCCAAGCGCGGAUAGAAGUGGAGGGGGCGG,0.14
6,CCGCCUAACACUGCCAAUGCCGGUCCCAAGCUCGGAUAGAAGUGGAGGGGGCGG,0.1
7,CCGCCUAACACUGCCAAUGCCGGUCCCAAGCCAGGAUAGAAGUGGAGGGGGCGG,0.08
8,CCGCCUAACACUGCCAAUGCCGGUCCCAAGCCGGGAUAGAAGUGGAGGGGGCGG,0.07
9,CCGCCUAACACUGCCAAUGCCGGUCCCAAGCCUGGAUAGAAGUGGAGGGGGCGG,0.63
10,CCGCCUAACACUGCCAAUGCCGGUCCCAAGCCCGGAUAGAAGUGGAGGGGGAGG,0.97
11,CCGCCUAACACUGCCAAUGCCGGUCCCAAGCCCGGAUAGAAGUGGAGGGGGGGG,0.98
12,CCGCCUAACACUGCCAAUGCCGGUCCCAAGCCCGGAUAGAAGUGGAGGGGGUGG,1.04
13,CCGCCUAACACUACCAAUGCCGGUCCCAAGCCCGGAUAGAAGUGGAGGGGGCGG,0.07
14,CCGCCUAACACUCCCAAUGCCGGUCCCAAGCCCGGAUAGAAGUGGAGGGGGCGG,0.03
15,CCGCCUAACACUUCCAAUGCCGGUCCCAAGCCCGGAUAGAAGUGGAGGGGGCGG,0.03
16,CCGCCUAACACUGCCAAUACCGGUCCCAAGCCCGGAUAGAAGUGGAGGGGGCGG,0.7
17,CCGCCUAACACUGCCAAUCCCGGUCCCAAGCCCGGAUAGAAGUGGAGGGGGCGG,0.31
18,CCGCCUAACACUGCCAAUUCCGGUCCCAAGCCCGGAUAGAAGUGGAGGGGGCGG,0.26
19,CCGCCUAACACUGCCAAUGCCAGUCCCAAGCCCGGAUAGAAGUGGAGGGGGCGG,0.95
20,CCGCCUAACACUGCCAAUGCCCGUCCCAAGCCCGGAUAGAAGUGGAGGGGGCGG,0.08
21,CCGCCUAACACUGCCAAUGCCUGUCCCAAGCCCGGAUAGAAGUGGAGGGGGCGG,0.26
22,CCGCCUAACACUGCCAAUGCCGAUCCCAAGCCCGGAUAGAAGUGGAGGGGGCGG,0.2
23,CCGCCUAACACUGCCAAUGCCGCUCCCAAGCCCGGAUAGAAGUGGAGGGGGCGG,0.07
24,CCGCCUAACACUGCCAAUGCCGUUCCCAAGCCCGGAUAGAAGUGGAGGGGGCGG,0.07
25,CCGCCUAACACUGCCAAUGCCGGUCCCAAACCCGGAUAGAAGUGGAGGGGGCGG,0.05

row,Variant,self-cleavage
1,CCGCCUAACACUGCCAAUGCCGGUCCCAACCCCGGAUAGAAGUGGAGGGGGCGG,0.05
2,CCGCCUAACACUGCCAAUGCCGGUCCCAAUCCCGGAUAGAAGUGGAGGGGGCGG,0.04
3,CCGCCUAACACUGCCAAUGCCGGUCCCAAGCCCAGAUAGAAGUGGAGGGGGCGG,0.8
4,CCGCCUAACACUGCCAAUGCCGGUCCCAAGCCCCGAUAGAAGUGGAGGGGGCGG,0.42
5,CCGCCUAACACUGCCAAUGCCGGUCCCAAGCCCUGAUAGAAGUGGAGGGGGCGG,0.68
6,CCGCCUAACACUGCCAAUGCCGGUCCCAAGCCCGAAUAGAAGUGGAGGGGGCGG,0.78
7,CCGCCUAACACUGCCAAUGCCGGUCCCAAGCCCGCAUAGAAGUGGAGGGGGCGG,0.22
8,CCGCCUAACACUGCCAAUGCCGGUCCCAAGCCCGUAUAGAAGUGGAGGGGGCGG,0.87
9,CCGCCUAACACUGCCAAUGCCGGUCCCAAGCCCGGAUAGAAAUGGAGGGGGCGG,0.37
10,CCGCCUAACACUGCCAAUGCCGGUCCCAAGCCCGGAUAGAACUGGAGGGGGCGG,0.16
11,CCGCCUAACACUGCCAAUGCCGGUCCCAAGCCCGGAUAGAAUUGGAGGGGGCGG,0.08
12,CCGCCUAACACUGCCAAUGCCGGUCCCAAGCCCGGAUAGAAGUAGAGGGGGCGG,0.85
13,CCGCCUAACACUGCCAAUGCCGGUCCCAAGCCCGGAUAGAAGUCGAGGGGGCGG,0.93
14,CCGCCUAACACUGCCAAUGCCGGUCCCAAGCCCGGAUAGAAGUUGAGGGGGCGG,0.89
15,CCGCCUAACACUGCCAAUGCCGGUCCCAAGCCCGGAUAGAAGUGAAGGGGGCGG,0.13
16,CCGCCUAACACUGCCAAUGCCGGUCCCAAGCCCGGAUAGAAGUGCAGGGGGCGG,0.07
17,CCGCCUAACACUGCCAAUGCCGGUCCCAAGCCCGGAUAGAAGUGUAGGGGGCGG,0.08
18,CCGCCUAACACUGCCAAUGCCGGUCCCAAGCCCGGAUAGAAGUGGAAGGGGCGG,0.13
19,CCGCCUAACACUGCCAAUGCCGGUCCCAAGCCCGGAUAGAAGUGGACGGGGCGG,0.09
20,CCGCCUAACACUGCCAAUGCCGGUCCCAAGCCCGGAUAGAAGUGGAUGGGGCGG,0.13
21,CCGCCUAACACUGCCAAUGCCGGUCCCAAGCCCGGAUAGAAGUGGAGAGGGCGG,0.1
22,CCGCCUAACACUGCCAAUGCCGGUCCCAAGCCCGGAUAGAAGUGGAGCGGGCGG,0.08
23,CCGCCUAACACUGCCAAUGCCGGUCCCAAGCCCGGAUAGAAGUGGAGUGGGCGG,0.07
24,CCGCCUAACACUGCCAAUGCCGGUCCCAAGCCCGGAUAGAAGUGGAGGAGGCGG,0.26
25,CCGCCUAACACUGCCAAUGCCGGUCCCAAGCCCGGAUAGAAGUGGAGGCGGCGG,0.08

row,Variant,self-cleavage
1,CCGCCUAACACUGCCAAUGCCGGUCCCAAGCCCGGAUAGAAGUGGAGGUGGCGG,0.1
2,CCGCCUAACACUGCCAAUGCCGGUCCCAAGCCCGGAUAGAAGUGGAGGGAGCGG,0.72
3,CCGCCUAACACUGCCAAUGCCGGUCCCAAGCCCGGAUAGAAGUGGAGGGCGCGG,0.84
4,CCGCCUAACACUGCCAAUGCCGGUCCCAAGCCCGGAUAGAAGUGGAGGGUGCGG,1
5,CCGCCUAACACUGCCAAUGCCGGUCCCAAGCCCGGAUAGAAGUGGAGGGGACGG,0.67
6,CCGCCUAACACUGCCAAUGCCGGUCCCAAGCCCGGAUAGAAGUGGAGGGGCCGG,0.09
7,CCGCCUAACACUGCCAAUGCCGGUCCCAAGCCCGGAUAGAAGUGGAGGGGUCGG,0.3
8,CCGCCUAACACUGCCAAUGCCGGUCCCAAGCCCGGAUAGAAGUGGAGGGGGCAG,0.55
9,CCGCCUAACACUGCCAAUGCCGGUCCCAAGCCCGGAUAGAAGUGGAGGGGGCCG,0.08
10,CCGCCUAACACUGCCAAUGCCGGUCCCAAGCCCGGAUAGAAGUGGAGGGGGCUG,0.2
11,CCGCCUAACACUGCCAAUGCCGGUCCCAAGCCCGGAUAGAAGUGGAGGGGGCGA,0.79
12,CCGCCUAACACUGCCAAUGCCGGUCCCAAGCCCGGAUAGAAGUGGAGGGGGCGC,0.76
13,CCGCCUAACACUGCCAAUGCCGGUCCCAAGCCCGGAUAGAAGUGGAGGGGGCGU,0.8
14,CCGCCUAACACAGCCAAUGCCGGUCCCAAGCCCGGAUAGAAGUGGAGGGGGCGG,0.69
15,CCGCCUAACACCGCCAAUGCCGGUCCCAAGCCCGGAUAGAAGUGGAGGGGGCGG,0.19
16,CCGCCUAACACGGCCAAUGCCGGUCCCAAGCCCGGAUAGAAGUGGAGGGGGCGG,0.28
17,CCGCCUAACACUGCCAAAGCCGGUCCCAAGCCCGGAUAGAAGUGGAGGGGGCGG,1
18,CCGCCUAACACUGCCAACGCCGGUCCCAAGCCCGGAUAGAAGUGGAGGGGGCGG,0.96
19,CCGCCUAACACUGCCAAGGCCGGUCCCAAGCCCGGAUAGAAGUGGAGGGGGCGG,0.87
20,CCGCCUAACACUGCCAAUGCCGGACCCAAGCCCGGAUAGAAGUGGAGGGGGCGG,0.09
21,CCGCCUAACACUGCCAAUGCCGGCCCCAAGCCCGGAUAGAAGUGGAGGGGGCGG,0.14
22,CCGCCUAACACUGCCAAUGCCGGGCCCAAGCCCGGAUAGAAGUGGAGGGGGCGG,0.02
23,CCGCCUAACACUGCCAAUGCCGGUCCCAAGCCCGGAAAGAAGUGGAGGGGGCGG,1.01
24,CCGCCUAACACUGCCAAUGCCGGUCCCAAGCCCGGACAGAAGUGGAGGGGGCGG,1
25,CCGCCUAACACUGCCAAUGCCGGUCCCAAGCCCGGAGAGAAGUGGAGGGGGCGG,1.01

row,Variant,self-cleavage
1,CCGCCUAACACUGCCAAUGCCGGUCCCAAGCCCGGAUAGAAGAGGAGGGGGCGG,0.8
2,CCGCCUAACACUGCCAAUGCCGGUCCCAAGCCCGGAUAGAAGCGGAGGGGGCGG,0.24
3,CCGCCUAACACUGCCAAUGCCGGUCCCAAGCCCGGAUAGAAGGGGAGGGGGCGG,0.36
4,CCGCCUAACACUGCCAAUGCCGGUCCCAAGCCCGGAUAUAAGUGGAGGGGGCGG,1
5,CCGCCUCACACUGCCAAUGCCGGUCCCAAGCCCGGAUAUAAGUGGAGGGGGCGG,0.04
6,CCGCCUGACACUGCCAAUGCCGGUCCCAAGCCCGGAUAUAAGUGGAGGGGGCGG,0.2
7,CCGCCUUACACUGCCAAUGCCGGUCCCAAGCCCGGAUAUAAGUGGAGGGGGCGG,0.08
8,CCGCCUACCACUGCCAAUGCCGGUCCCAAGCCCGGAUAUAAGUGGAGGGGGCGG,0.08
9,CCGCCUAGCACUGCCAAUGCCGGUCCCAAGCCCGGAUAUAAGUGGAGGGGGCGG,0.31
10,CCGCCUAUCACUGCCAAUGCCGGUCCCAAGCCCGGAUAUAAGUGGAGGGGGCGG,0.16
11,CCGCCUAACACUGCCAAUGCCGGUCCCAAGCCCGGAUAUCAGUGGAGGGGGCGG,0.12
12,CCGCCUAACACUGCCAAUGCCGGUCCCAAGCCCGGAUAUGAGUGGAGGGGGCGG,0.65
13,CCGCCUAACACUGCCAAUGCCGGUCCCAAGCCCGGAUAUUAGUGGAGGGGGCGG,0.64
14,CCGCCUAACACUGCCAAUGCCGGUCCCAAGCCCGGAUAUACGUGGAGGGGGCGG,0.66
15,CCGCCUAACACUGCCAAUGCCGGUCCCAAGCCCGGAUAUAGGUGGAGGGGGCGG,0.26
16,CCGCCUAACACUGCCAAUGCCGGUCCCAAGCCCGGAUAUAUGUGGAGGGGGCGG,1.03
17,CCGCCUAACACUGCCAAUGCCGGUCCCAAGCCCGGAUAUAAGUGGCGGGGGCGG,0.05
18,CCGCCUAACACUGCCAAUGCCGGUCCCAAGCCCGGAUAUAAGUGGGGGGGGCGG,0.04
19,CCGCCUAACACUGCCAAUGCCGGUCCCAAGCCCGGAUAUAAGUGGUGGGGGCGG,0.07
20,CCGCCUAAAACUGCCAAUGCCGGUCCCAAGCCCGGAUAUAAGUGGAGGGGGCGG,0.33
21,CCGCCUAAGACUGCCAAUGCCGGUCCCAAGCCCGGAUAUAAGUGGAGGGGGCGG,0.42
22,CCGCCUAAUACUGCCAAUGCCGGUCCCAAGCCCGGAUAUAAGUGGAGGGGGCGG,0.74

# Source: the RNAGym collection of RNA variant scans (doi:10.1002/anie.201605470)
